ChEMBL document CHEMBL4261522, “Discovery of potential antifungal triazoles: design, synthesis, biological evaluation, and preliminary antifungal mechanism exploration” (Medchemcomm, 2017)
In brackets after ≈: the same amount, converted by molar mass. Activity calls are given as the source filed them. No cut-off for these calls is given here.

Experiments:
[1] = test system: Cyberlindnera jadinii; experiment: Antifungal activity against Candida utilis by two-fold serial dilution method; type: functional; details: Williopsis jadinii
How it was run: (§1)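 MIC by standard two-fold serial dilution in 96-well microplates following NCCLS guidelines. Strains were supplied by Southwest University School of Pharmaceutical Sciences and Third Military Medical University College of Pharmacy.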

[2] = test system: Aspergillus flavus; experiment: Antifungal activity against Aspergillus flavus by two-fold serial dilution method; type: functional; how it was run: as §1
[3] = test system: Saccharomyces cerevisiae; experiment: Antifungal activity against Saccharomyces cerevisiae by two-fold serial dilution method; type: functional; how it was run: as §1
[4] = test system: Candida albicans; experiment: Antifungal activity against Candida albicans by two-fold serial dilution method; type: functional; how it was run: as §1
[5] = test system: Kregervanrija fluxuum; experiment: Antifungal activity against Candida mycoderma by two-fold serial dilution method; type: functional; how it was run: as §1
[6] = test system: Saccharomyces cerevisiae; experiment: Potency index, ratio of miconazole MIC to compound MIC for Saccharomyces cerevisiae; type: functional
[7] = test system: Aspergillus flavus; experiment: Potency index, ratio of fluconazole MIC to compound MIC for Aspergillus flavus by two-fold serial dilution method; type: functional
[8] = test system: Aspergillus flavus; experiment: Potency index, ratio of miconazole MIC to compound MIC for Aspergillus flavus by two-fold serial dilution method; type: functional
[9] = test system: Cyberlindnera jadinii; experiment: Potency index, ratio of miconazole MIC to compound MIC for Candida utilis by two-fold serial dilution method; type: functional
[10] = test system: Calf thymus DNA; experiment: Binding affinity to calf thymus DNA by UV absorption spectral analysis; type: nucleic-acid assay; details: Bos taurus
[11] = test system: Calf thymus DNA; experiment: Inhibition of neural red dye binding to calf thymus DNA by UV absorption spectral analysis; type: nucleic-acid assay; details: Bos taurus
[12] = test system: Calf thymus DNA; experiment: Binding affinity to calf thymus DNA assessed as hyperchromic effect between compound and DNA by UV absorption spectral analysis; type: nucleic-acid assay; details: Bos taurus
How it was run: (§2)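 UV absorption of the compound–DNA complex compared with the summed absorbance of free DNA and free compound. A measured value below the sum was read as hypochromism and one above it as hyperchromism.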

[13] = test system: Calf thymus DNA; experiment: Binding affinity to calf thymus DNA assessed as iodide quenching by measuring Stern-Volmer quenching constant by fluorescence spectral analysis (reference value: 11.6 +/- 0.067 L/mol); type: nucleic-acid assay; details: Bos taurus
How it was run: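 Fluorescence titration with KI as quencher, 0–12 × 10–3 mol L–1 in 2 × 10–3 mol L–1 steps. Compound at 1.0 × 10–5 mol L–1, alone or with DNA at 2.0 × 10–5 mol L–1. Run at 298 K with excitation at 290 nm. Quenching constant taken from a Stern–Volmer plot of F0/F against KI.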

[14] = test system: Calf thymus DNA; experiment: Binding affinity to calf thymus DNA assessed as hypochromic effect between compound and DNA by UV absorption spectral analysis; type: nucleic-acid assay; details: Bos taurus; how it was run: as §2
[15] = test system: Kregervanrija fluxuum; experiment: Potency index, ratio of miconazole MIC to compound MIC for Candida mycoderma; type: functional

| SMILES | MIC [1] [µg/mL] | MIC [2] [µg/mL] | MIC [3] [µg/mL] | MIC [4] [µg/mL] | MIC [5] [µg/mL] | Ratio [6] | Ratio [7] | Ratio [8] | Ratio [9] | Activity [10] | K [10] [×10⁴ L/mol] | inhibition [11] | Activity [12] | KSV [13] [L/mol] | Activity [14] | Ratio [15] |
| --- | --- | --- | --- | --- | --- | --- | --- | --- | --- | --- | --- | --- | --- | --- | --- | --- |
| Fc1ccc(C(Cn2cncn2)OCc2ccccc2Cl)c(F)c1 (stereo unspecified) | 8 (≈ 22.9 µM) | 16 (≈ 45.7 µM) | 16 (≈ 45.7 µM) | 8 (≈ 22.9 µM) | 8 (≈ 22.9 µM) | – | – | – | – | – | – | – | – | – | – | – |
| CCCCCCCCCCCCOC(Cn1cncn1)c1ccc(F)cc1F (stereo unspecified) | > 256 | 128 (≈ 325 µM) | 8 (≈ 20.3 µM) | > 256 | > 256 | 4 | – | – | – | – | – | – | – | – | – | – |
| OC(Cn1cncn1)(Cn1cncn1)c1ccc(F)cc1F [FLUCONAZOLE] | 8 (≈ 26.1 µM) | 256 (≈ 836 µM) | 16 (≈ 52.2 µM) | 1 (≈ 3.27 µM) | 4 (≈ 13.1 µM) | – | – | – | – | – | – | – | – | – | – | – |
| CCCCCCOC(Cn1cncn1)c1ccc(F)cc1F (stereo unspecified) | 16 (≈ 51.7 µM) | 32 (≈ 103 µM) | 32 (≈ 103 µM) | 64 (≈ 207 µM) | 32 (≈ 103 µM) | – | – | – | – | – | – | – | – | – | – | – |
| Fc1ccc(C(Cn2cncn2)OCc2ccccc2F)c(F)c1 (stereo unspecified) | 4 (≈ 12 µM) | 32 (≈ 96 µM) | 16 (≈ 48 µM) | 0.5 (≈ 1.5 µM) | 2 (≈ 6 µM) | – | 8 | 8 | – | – | – | – | – | – | – | – |
| Fc1ccc(COC(Cn2cncn2)c2ccc(F)cc2F)c(F)c1 (stereo unspecified) | 4 (≈ 11.4 µM) | 16 (≈ 45.5 µM) | 4 (≈ 11.4 µM) | 4 (≈ 11.4 µM) | 8 (≈ 22.8 µM) | – | 16 | 16 | – | – | – | – | – | – | – | – |
| Fc1ccc(C(Cn2cncn2)OCc2cccc(Cl)c2)c(F)c1 (stereo unspecified) | 8 (≈ 22.9 µM) | 32 (≈ 91.5 µM) | 16 (≈ 45.7 µM) | 16 (≈ 45.7 µM) | 16 (≈ 45.7 µM) | – | – | – | – | – | – | – | – | – | – | – |
| O=[N+]([O-])c1ccc(COC(Cn2cncn2)c2ccc(F)cc2F)cc1 (stereo unspecified) | > 256 | > 256 | > 256 | > 256 | > 256 | – | – | – | – | – | – | – | – | – | – | – |
| Fc1ccc(C(Cn2c[n+](Cc3ccc(Cl)cc3Cl)cn2)OCc2ccc(Cl)cc2Cl)c(F)c1.[Cl-] (stereo unspecified) | 8 | 32 | 64 | 16 | 32 | – | – | – | – | – | – | – | – | – | – | – |
| CCCCOC(Cn1cncn1)c1ccc(F)cc1F (stereo unspecified) | 8 (≈ 28.4 µM) | 128 (≈ 455 µM) | 128 (≈ 455 µM) | 64 (≈ 228 µM) | 64 (≈ 228 µM) | – | – | – | 2 | – | – | – | – | – | – | – |
| OC(Cn1cncn1)c1ccc(F)cc1F (stereo unspecified) | 256 (≈ 1140 µM) | > 256 | > 256 | 128 (≈ 568 µM) | 256 (≈ 1140 µM) | – | – | – | – | – | – | – | – | – | – | – |
| Fc1ccc(C(Cn2cncn2)OCc2ccc(Cl)cc2Cl)c(F)c1 (stereo unspecified) | 4 (≈ 10.4 µM) | 16 (≈ 41.6 µM) | 8 (≈ 20.8 µM) | 8 (≈ 20.8 µM) | 16 (≈ 41.6 µM) | – | 16 | 16 | – | – | – | – | – | – | – | – |
| Cc1cc(=O)oc2cc(OCCCCCCOC(Cn3cncn3)c3ccc(F)cc3F)ccc12 (stereo unspecified) | 16 (≈ 33.1 µM) | 16 (≈ 33.1 µM) | 16 (≈ 33.1 µM) | 2 (≈ 4.14 µM) | 1 (≈ 2.07 µM) | – | – | – | – | Dose-dependent effect | 5.06 | Dose-dependent effect | Active | – | – | – |
| Fc1ccc(C(Cn2cncn2)OCc2ccc(Cl)c(Cl)c2)c(F)c1 (stereo unspecified) | 1 (≈ 2.6 µM) | 8 (≈ 20.8 µM) | 0.5 (≈ 1.3 µM) | 1 (≈ 2.6 µM) | 4 (≈ 10.4 µM) | 64 | 32 | 32 | – | Dose-dependent effect | 1.04 | Dose-dependent effect | – | 10.7 | Active | – |
| Fc1ccc(C(Cn2cncn2)OCc2ccc(Cl)cc2)c(F)c1 (stereo unspecified) | 4 (≈ 11.4 µM) | 8 (≈ 22.9 µM) | 16 (≈ 45.7 µM) | 8 (≈ 22.9 µM) | 16 (≈ 45.7 µM) | – | – | – | – | – | – | – | – | – | – | – |
| CCCCCCCCOC(Cn1cncn1)c1ccc(F)cc1F (stereo unspecified) | 16 (≈ 47.4 µM) | 128 (≈ 379 µM) | 16 (≈ 47.4 µM) | 4 (≈ 11.9 µM) | 16 (≈ 47.4 µM) | – | – | – | – | – | – | – | – | – | – | – |
| Clc1ccc(COC(Cn2ccnc2)c2ccc(Cl)cc2Cl)c(Cl)c1 (stereo unspecified) [MICONAZOLE] | 16 (≈ 38.4 µM) | 256 (≈ 615 µM) | 32 (≈ 76.9 µM) | 4 (≈ 9.61 µM) | 8 (≈ 19.2 µM) | – | – | – | – | – | – | – | – | – | – | – |
| Cc1cc(=O)oc2cc(OCCOC(Cn3cncn3)c3ccc(F)cc3F)ccc12 (stereo unspecified) | 256 (≈ 599 µM) | 256 (≈ 599 µM) | 128 (≈ 299 µM) | 128 (≈ 299 µM) | 256 (≈ 599 µM) | – | – | – | – | – | – | – | – | – | – | – |
| Fc1ccc(C(Cn2c[n+](Cc3ccc(Cl)c(Cl)c3)cn2)OCc2ccc(Cl)c(Cl)c2)c(F)c1.[Cl-] (stereo unspecified) | 32 | 64 | 16 | 32 | 64 | – | – | – | – | – | – | – | – | – | – | – |
| Fc1ccc(C(Cn2cncn2)OCCCCOC(Cn2cncn2)c2ccc(F)cc2F)c(F)c1 (stereo unspecified) | 128 (≈ 254 µM) | 64 (≈ 127 µM) | 64 (≈ 127 µM) | 128 (≈ 254 µM) | 128 (≈ 254 µM) | – | – | – | – | – | – | – | – | – | – | – |
| Fc1ccc(C(Cn2cncn2)OCCCCCCOC(Cn2cncn2)c2ccc(F)cc2F)c(F)c1 (stereo unspecified) | > 256 | 256 (≈ 481 µM) | 128 (≈ 240 µM) | 256 (≈ 481 µM) | 256 (≈ 481 µM) | – | – | – | – | – | – | – | – | – | – | – |
| O=[N+]([O-])c1ccc(COC(Cn2c[n+](Cc3ccc([N+](=O)[O-])cc3)cn2)c2ccc(F)cc2F)cc1.[Cl-] (stereo unspecified) | 32 | 16 | 64 | 8 | 16 | – | – | – | – | – | – | – | – | – | – | – |
| CCCOC(Cn1cncn1)c1ccc(F)cc1F (stereo unspecified) | 32 (≈ 120 µM) | 128 (≈ 479 µM) | 64 (≈ 239 µM) | 4 (≈ 15 µM) | 1 (≈ 3.74 µM) | – | – | – | – | – | – | – | – | – | – | 8 |
| Fc1ccc(C(Cn2cncn2)OCCOC(Cn2cncn2)c2ccc(F)cc2F)c(F)c1 (stereo unspecified) | 8 (≈ 16.8 µM) | 256 (≈ 537 µM) | 8 (≈ 16.8 µM) | 64 (≈ 134 µM) | 256 (≈ 537 µM) | – | – | – | – | – | – | – | – | – | – | – |
| Fc1ccc(C(Cn2c[n+](Cc3ccccc3F)cn2)OCc2ccccc2F)c(F)c1.[Cl-] (stereo unspecified) | 32 | 64 | 32 | 32 | 8 | – | – | – | – | – | – | – | – | – | – | – |
| Fc1ccc(COC(Cn2c[n+](Cc3ccc(F)cc3F)cn2)c2ccc(F)cc2F)c(F)c1.[Cl-] (stereo unspecified) | > 256 | > 256 | 128 | > 256 | > 256 | – | – | – | – | – | – | – | – | – | – | – |
| Cc1cc(=O)oc2cc(OCCCCOC(Cn3cncn3)c3ccc(F)cc3F)ccc12 (stereo unspecified) | 16 (≈ 35.1 µM) | 32 (≈ 70.3 µM) | 4 (≈ 8.78 µM) | 4 (≈ 8.78 µM) | 2 (≈ 4.39 µM) | – | – | – | – | – | – | – | – | – | – | – |
